{"data": "Experimental data collected from several papers", "note": "Lines come from different studies, so protocols differ. pIC50: −log10 of the molar value."}
{"Compound": "CN(C)CCNC(=O)c1ccc(-c2nc3ccc4[nH]ncc4c3c3c2CCCC3)c(F)c1", "target or system": "G-361", "assay": "cell growth or viability", "conditions": "72 h", "quantity": "GI50", "value": "3.27 µM"}
{"Compound": "O=C1C(=Nc2ccc(Cl)cc2)c2ccccc2N1Cc1ccc(Br)cc1", "target or system": "B16", "assay": "cell growth or viability, MTT", "conditions": "48 h", "quantity": "pIC50", "value": 4.85}
{"Compound": "O=C(O[C@@H]1O[C@@H]2COC(=O)c3cc(O)c(O)c(O)c3-c3c(cc(O)c(O)c3O)C(=O)O[C@H]([C@H]1O)[C@@H]2O)c1cc(O)c(O)c(O)c1", "target or system": "Streptococcus gordonii", "assay": "microbial killing, broth dilution", "quantity": "MBC", "value": "800 µg/mL"}
{"Compound": "C[C@H]1[C@H](NC(=O)/C(=N\\OC(C)(C)C(=O)O)c2csc(N)n2)C(=O)N1S(=O)(=O)O", "target or system": "Acinetobacter baumannii", "assay": "microbial growth, broth dilution", "system": "ATCCBAA1605", "quantity": "MIC", "value": "> 64 µg/mL"}
{"Compound": "CCCCCCC#Cc1cncc(-c2nnc(SCc3ccc(Cl)cc3)n2CCCN)c1", "target or system": "Acinetobacter baumannii", "assay": "microbial growth, broth dilution", "system": "ATCC17978", "quantity": "MIC", "value": "16 µg/mL"}
{"Compound": "CC(C)(C)c1cc(NC(=O)Nc2ccc(-c3cn4c(n3)sc3cc(OCCN5CCOCC5)ccc34)cc2)no1", "target or system": "G-361", "assay": "cell growth or viability", "conditions": "72 h", "quantity": "GI50", "value": "> 10 µM"}
{"Compound": "C[C@@H](O)[C@H]1C(=O)N2C(C(=O)O)=C(S[C@@H]3CN[C@H](C(=O)N(C)C)C3)[C@H](C)[C@H]12", "target or system": "Acinetobacter baumannii", "assay": "microbial growth, broth dilution", "system": "ATCCBAA1605", "quantity": "MIC", "value": "16 µg/mL"}
{"Compound": "O=C1Nc2ccccc2C1=Nc1ccccc1Br", "target or system": "B16", "assay": "cell growth or viability, MTT", "conditions": "48 h", "quantity": "pIC50", "value": "< 4.00"}
{"Compound": "CN(C)[C@@H]1C(O)=C(C(N)=O)C(=O)[C@@]2(O)C(O)=C3C(=O)c4c(O)cccc4[C@@](C)(O)[C@H]3C[C@@H]12", "target or system": "Acinetobacter baumannii", "assay": "microbial growth, broth dilution", "system": "ATCCBAA1605", "quantity": "MIC", "value": "> 64 µg/mL"}
{"Compound": "Cc1cccc(N=C2C(=O)N(Cc3ccccc3)c3ccccc32)c1", "target or system": "B16", "assay": "cell growth or viability, MTT", "conditions": "48 h", "quantity": "pIC50", "value": 5.97}
{"Compound": "C[C@@H](O)[C@H]1C(=O)N2C(C(=O)O)=C(SCCN=CN)C[C@H]12", "target or system": "Acinetobacter baumannii", "assay": "microbial growth, broth dilution", "system": "ATCC19606", "quantity": "MIC", "value": "1 µg/mL"}
{"Compound": "FC(F)(F)c1ccc(-c2cc(CNc3cccc4cccnc34)on2)cc1", "target or system": "Z-138", "assay": "cell growth or viability, MTS", "conditions": "72 h", "quantity": "pIC50", "value": 4.07}
{"Compound": "CC[C@H]1OC(=O)[C@H](C)[C@@H](O[C@H]2C[C@@](C)(OC)[C@@H](O)[C@H](C)O2)[C@H](C)[C@@H](O[C@@H]2O[C@H](C)C[C@H](N(C)C)[C@H]2O)[C@](C)(O)C[C@@H](C)CN(C)[C@H](C)[C@@H](O)[C@]1(C)O", "target or system": "Acinetobacter baumannii", "assay": "microbial growth, broth dilution", "system": "ATCC19606", "quantity": "MIC", "value": "1 µg/mL"}
{"Compound": "O=C1OC[C@H]2OC(O)[C@H](O)[C@@H](O)[C@@H]2OC(=O)c2cc(O)c(O)c(O)c2-c2c(O)c(O)c3oc(=O)c4c(c(O)c(O)c5oc(=O)c2c3c54)-c2c1cc(O)c(O)c2O (mixture of isomers)", "target or system": "Streptococcus gordonii", "assay": "microbial growth, broth dilution", "conditions": "24 h", "quantity": "MIC", "value": "200 µg/mL"}
{"Compound": "Cc1cccc(N=C2C(=O)Nc3ccccc32)c1", "target or system": "B16", "assay": "cell growth or viability, MTT", "conditions": "48 h", "quantity": "pIC50", "value": 4.29}
{"Compound": "Cc1n[nH]c2ccc3nc(-c4ccc(C(=O)NCCN(C)C)cc4F)c4c(c3c12)CCCC4", "target or system": "G-361", "assay": "cell growth or viability", "conditions": "72 h", "quantity": "GI50", "value": "1.58 µM"}
{"Compound": "C[C@@H]1O[C@@H](OC[C@H]2O[C@@H](Oc3c(-c4ccc(O)c(O)c4)oc4cc(O)cc(O)c4c3=O)[C@H](O)[C@@H](O)[C@@H]2O)[C@H](O)[C@H](O)[C@H]1O", "target or system": "Streptococcus gordonii", "assay": "microbial growth, disc diffusion", "conditions": "500 µg/disc", "quantity": "inhibition zone", "value": "13 mm"}
{"Compound": "Cc1cccc(N=C2C(=O)N(Cc3ccc(Br)cc3)c3ccccc32)c1", "target or system": "B16", "assay": "cell growth or viability, MTT", "conditions": "48 h", "quantity": "pIC50", "value": 5.16}
{"Compound": "O=C1O[C@H]2[C@@H]3OC(=O)c4cc(O)c(O)c(O)c4-c4c(O)c(O)c5oc(=O)c6c(c(O)c(O)c7oc(=O)c4c5c76)-c4c(cc(O)c(O)c4O)C(=O)OC[C@H]3OC(O)[C@@H]2OC(=O)c2cc(O)c(O)c(O)c2-c2c1cc(O)c(O)c2O (mixture of isomers)", "target or system": "Streptococcus gordonii", "assay": "microbial growth, disc diffusion", "conditions": "500 µg/disc", "quantity": "inhibition zone", "value": "14.2 mm"}
{"Compound": "CCc1ccc(N=C2C(=O)N(Cc3ccccc3)c3ccccc32)cc1", "target or system": "B16", "assay": "cell growth or viability, MTT", "conditions": "48 h", "quantity": "pIC50", "value": 6.30}
{"Compound": "O=c1oc2c(O)c(O)cc3c(=O)oc4c(O)c(O)cc1c4c23", "target or system": "Streptococcus gordonii", "assay": "microbial killing, broth dilution", "quantity": "MBC", "value": "400 µg/mL"}
{"Compound": "CO/N=C(\\C(=O)N[C@@H]1C(=O)N2C(C(=O)O)=CCS[C@H]12)c1csc(N)n1", "target or system": "Acinetobacter baumannii", "assay": "microbial growth, broth dilution", "system": "ATCCBAA1605", "quantity": "MIC", "value": "> 64 µg/mL"}
{"Compound": "O=C1C(=Nc2cccc(Cl)c2)c2ccccc2N1Cc1ccc([N+](=O)[O-])cc1", "target or system": "B16", "assay": "cell growth or viability, MTT", "conditions": "48 h", "quantity": "pIC50", "value": 6.26}
{"Compound": "Oc1cc(O)c2c(c1)O[C@H](c1cc(O)c(O)c(O)c1)[C@@H](O)C2", "target or system": "Streptococcus gordonii", "assay": "microbial killing, broth dilution", "quantity": "MBC", "value": "100 µg/mL"}
